Experimental data collected from several papers.
Each line is one published result; the experiments were not run side by side.
Target: Serine/threonine-protein kinase mTOR (MTOR, Homo sapiens, UniProt P42345)

c1cnn2ncc(-c3ccnc(N4CCC45COC5)n3)c2c1  remaining binding (binding; 1 µM): 96%
O=C(NCC1CCOCC1)c1n[nH]cc1NC(=O)c1c(F)cccc1F  remaining binding (binding, competition with immobilised ligand; 1 µM): 100%
FC(F)(F)Oc1cccc(-c2cnc3ccc(-c4ccncc4)nn23)c1  remaining binding (cell-free assay, competition with immobilised ligand; 5 µM): 42%
COc1cc(-c2cn(C3CCc4ccccc4N(CC(F)(F)F)C3=O)nn2)ccc1-n1ccc(C)n1 (stereo not drawn)  remaining binding (cell-free assay, competition with immobilised ligand; 1 µM): 100%
CN(C)c1ncc(F)c(-c2cnn3ncccc23)n1  remaining binding (binding; 1 µM): 100%
COc1cnc(Nc2cccc(S(N)(=O)=O)c2)nc1N1CCN(c2ccccc2)CC1  remaining binding (binding, competition with immobilised ligand; 1 µM): 93%
N[C@H]1CCN(c2nccc(-c3cnn4ncccc34)n2)C1  remaining binding (binding; 1 µM): 66%
CN(C)C(=O)Cn1cc(-c2nc(C3(c4ccc(-c5cnc(N)nc5)cc4)CC3)no2)cn1  remaining binding (cell-free assay, competition with immobilised ligand; 1 µM): 91%
C[C@@H]1CCN(c2nccc(-c3cnn4ncccc34)n2)C1  remaining binding (binding; 1 µM): 97%
COc1cnc(Nc2cccc(S(N)(=O)=O)c2)nc1N1CCN(c2ccccc2)C(=O)C1  remaining binding (binding, competition with immobilised ligand; 1 µM): 87%
COc1ncc2cc3ccccc3nc2c1C#N  remaining binding (cell-free assay, competition with immobilised ligand; 5 µM): 91%
O=C(c1ccc(Nc2ncc(Cl)c(-c3ccc(Cl)s3)n2)cc1)N1CCC(N2CCCC2)CC1  remaining binding (binding, competition with immobilised ligand; 1 µM): 86%
C[C@@H](c1ccc(-n2cnc3c(N)ncnc32)cc1)N1CCc2nn(C)c(Cc3ccccc3)c2C1=O  remaining binding (binding, competition with immobilised ligand; 0.1 µM): 83%
O=C(O)[C@H]1[C@H](Cn2nnc3ccccc3c2=O)CC[C@@H]1C(=O)c1ccc(OCCC2CCOCC2)cc1  remaining binding (cell-free assay, competition with immobilised ligand; 1 µM): 100%
Cc1cnn2ncc(-c3ccnc(N(C)C)n3)c2c1  remaining binding (binding; 1 µM): 100%
O=C(Nc1ccc(Oc2ccc(F)cc2)cc1)N1CCc2ncccc2[C@H]1c1ccc(F)cc1  remaining binding (cell-free assay, competition with immobilised ligand; 1 µM): 100%
CC1CCCN1c1nccc(-c2cnn3ncccc23)n1 (stereo not drawn)  remaining binding (binding; 1 µM): 95%
Cc1cnc(Nc2ccc(C(=O)N3CCC(N4CCCC4)CC3)cc2)nc1-c1cc2ccccc2s1  remaining binding (binding, competition with immobilised ligand; 1 µM): 85%
CN(C)c1ncnc(-c2ccc3nc(Nc4cc(CN5CCN(C(=O)CC(F)(F)F)CC5)ccn4)[nH]c3c2)c1Cl  remaining binding (cell-free assay, competition with immobilised ligand; 1 µM): 100%
O=C(NCCCN1CCOCC1)c1ccc(Nc2ncc(Cl)c(-c3ccc(Cl)s3)n2)cc1  remaining binding (binding, competition with immobilised ligand; 1 µM): 94%
O=C(O)c1cc(-c2ccc(C3CCNCC3)cc2)c2ccc(-c3ccc(C(F)(F)F)cc3)cc2c1  remaining binding (cell-free assay, competition with immobilised ligand; 1 µM): 90%
